Only some compounds are listed: those with a hit (about 1.4% of all), similar ones and a draw of the others.
PLCg1 inh – blocks human PLC-gamma1 enzyme activity; inhibition, % at 12.2 µM; purified PLC-gamma1, fluorogenic substrate, fluorescence; 370,000 compounds, 0.84% hits; AID 720700; P19174
DNA FID counter – displaces DNA intercalator in HCV helicase counter-screen | 290,000 compounds, 0.17% hits | inhibition, % at 7.9 µM | DNA fluorescent intercalator displacement, fluorescence | AID 1845; in the data active means inhibition above about 37%;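 further: higher means more ethidium bromide displaced from hairpin DNA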
PLC-beta3 inh – inhibitors of human phospholipase C beta3. inhibition, % at 12.2 µM. 370,000 compounds, 0.18% hits. Q01970. AID 720704. Purified PLC-beta3, fluorogenic substrate, fluorescence; in the data active means inhibition above about 11%
Tn6 DDE FP – disrupts Tn6 cyclic peptide binding to fibrin D-Dimer-E complex; P02675; Fibrin DD(E) TRITC-Tn6 fluorescence polarization displacement; inhibition, % at 8.3 µM; 370,000 compounds, 0.21% hits; AID 720509;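 active means inhibition above a per-campaign cutoff: mean of compounds within control limits plus 3 SD, cut at about 15% in these data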
Target sequence (P02675 whole entry, looked up): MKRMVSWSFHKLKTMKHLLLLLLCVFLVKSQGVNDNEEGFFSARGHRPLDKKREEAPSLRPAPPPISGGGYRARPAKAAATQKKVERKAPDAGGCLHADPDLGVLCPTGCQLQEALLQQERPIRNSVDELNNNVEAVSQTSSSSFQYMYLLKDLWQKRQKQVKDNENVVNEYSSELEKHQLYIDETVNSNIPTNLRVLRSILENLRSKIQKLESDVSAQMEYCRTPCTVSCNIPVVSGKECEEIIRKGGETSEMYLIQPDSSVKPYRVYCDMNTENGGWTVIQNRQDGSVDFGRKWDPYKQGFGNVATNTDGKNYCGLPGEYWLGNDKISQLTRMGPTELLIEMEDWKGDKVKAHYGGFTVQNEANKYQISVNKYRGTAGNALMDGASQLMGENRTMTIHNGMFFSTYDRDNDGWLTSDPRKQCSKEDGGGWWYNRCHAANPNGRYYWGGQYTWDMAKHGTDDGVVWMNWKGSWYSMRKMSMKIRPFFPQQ
DDE Tn7 FP inh – disrupts Tn7 cyclic peptide binding to fibrin D-Dimer-E complex | 370,000 compounds, 0.13% hits | FP displacement of FITC-Tn7 peptide from fibrin DD(E); 0% = median of compound wells per plate | P02675 | inhibition, % at 8.3 µM;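 active means inhibition above the mean of compounds falling within the control limits plus 3 SD of them, cut at about 14% in these data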
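Assay system: human fibrin DD(E) protein / Input: 2 µM fibrin DD(E) / Benchmarks: high control of 10 µM Aha-Tn7 peptide / Measured by: fluorescence polarization of the labelled Tn7 tracer / Medium: Tris buffer with calcium and detergent, pH 7.8 / Timing: 10 min compound pre-incubation, 3 h probe incubation at room temperature / Repeats: one replicate per compound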
PLCg1 ctr – counter-screen for PLC-beta3 inhibitors: inhibitors of human PLC-gamma1 | shares compounds with PLCg1 inh | purified PLC-gamma1, fluorogenic substrate, fluorescence | inhibition, % at 12.3 µM | 3,300 compounds, 3.1% hits | AID 743258
PLCbeta3 conf – confirmation of human PLC-beta3 inhibitors | 3,300 compounds, 1% hits | purified PLC-beta3, fluorogenic substrate fluorescence | shares compounds with PLCg1 inh | inhibition, % at 12.3 µM; in the data active means inhibition above about 11%
Of the large screens only hits and unclear results are named; the others gave an inactive call (follow-up assays come after a bar, where shown). Unless noted, no stated cut-off is given here; in the data, active means inhibition above about 9.5%; inactive means the rest.

Brc1c(CSc2nnc(-c3ccco3)o2)nc2ccccn12	none
Cc1cc(C)cc(C(=O)Nc2ccc(NC(=O)c3cccs3)cc2)c1	none
CC(=O)Nc1cccc(/C(C)=N/NC(=O)c2cccs2)c1	none
O=c1c2ccccc2[nH]c(=S)n1CCN1CCN(Cc2ccccc2)CC1	PLCg1 inh 11 | PLCg1 ctr inactive | PLCbeta3 conf inactive
COc1cc(C(=O)NNC(=O)c2cccc(Cl)c2)ccc1OCC(=O)N1CCOCC1	none (no result: DNA FID counter)
CCN1C(=O)/C(=C\N(C)C)S/C1=N\S(=O)(=O)c1ccc(C)cc1	none
CC(C)NC(=S)N1CCN(Cc2ccc3c(c2)OCO3)CC1	none
Cc1ccc(S(=O)(=O)NCCNC(=O)c2ccccc2)cc1	none
O=C(CCCN1C(=O)/C(=C\c2cccs2)SC1=S)Nc1cccc(C(=O)O)c1	none
COc1ccc(CNCCC(c2ccccc2)c2ccc(OC(C)C)cc2)cc1OC (configuration not stated)	PLCg1 inh 11 | PLCg1 ctr inactive | PLCbeta3 conf inactive
CC1(C(=O)Nc2cccc3c2CCCC3)CCN1C(=O)CCC1CCCC1 (configuration not stated)	none (no result: DNA FID counter)
COc1ccccc1N1CCN(C(=O)c2cc(-c3cccs3)on2)CC1	none
CC(=O)NC(CCS(C)(=O)=O)C(=O)Nc1cc(C)on1 (configuration not stated)	PLCg1 inh 10 | PLCg1 ctr inactive | PLCbeta3 conf inactive
CCOC(=O)N1CCc2c(sc3ncn(Cc4ccc(F)cc4)c(=O)c23)C1	none
CCC/C(O)=C1\C(=O)CCCC1=NC(C)C(=O)O (configuration not stated)	PLCg1 inh 9.8 | PLCg1 ctr inactive | PLCbeta3 conf inactive
Cc1n[nH]c(C)c1NC(=O)CN1CCN(S(=O)(=O)c2ccc(C(F)(F)F)cc2)CC1	PLCg1 inh 10 (no result: DNA FID counter) | PLCg1 ctr inactive | PLCbeta3 conf inactive
Cc1ccc(-c2nnn(CC(=O)N3CCCCC3)n2)c(-n2cnnn2)c1	PLC-beta3 inh 12 | PLCg1 ctr inactive | PLCbeta3 conf inactive
CCN(CC)S(=O)(=O)c1ccc(N2CCOCC2)c(NS(=O)(=O)c2ccc(C(C)C)cc2)c1	none
Cc1cc(C)n2nc(S(=O)(=O)N(C)Cc3ccccc3)nc2n1	none
COc1ccc(C(=O)CN2C(=O)C(C)(C)Oc3ccc(C(=O)N4CCCCCC4)cc32)cc1	PLC-beta3 inh 23 | PLCg1 ctr inactive | PLCbeta3 conf inactive
O=C(CSc1nc2ccccc2[nH]1)NCCc1ccc(Cl)cc1	PLCg1 inh 11 | PLCg1 ctr inactive | PLCbeta3 conf inactive
O=c1oc2ccccc2c(O)c1C=NCc1ccccn1	PLCg1 inh 12 | PLCg1 ctr inactive | PLCbeta3 conf inactive
COc1ccc(OC)c(CNC(=O)c2[nH]c(C(F)(F)F)nc2-c2ccccc2)c1	none (no result: DNA FID counter)
CCNC(=S)N1CCN(c2ccccc2OCC)CC1	none
O=C(Oc1ccc2c(c1)OCC2=O)c1ccccc1	none
Cn1c(NC2CCCCC2)cc(=O)n(C)c1=O	none
O=C1[C@H](Cc2ccccc2)NCCCC[C@@H](c2ccc(Cl)cc2)N1Cc1ccccc1	PLCg1 inh 16 (no result: DNA FID counter) | PLCg1 ctr inactive | PLCbeta3 conf inactive
Cc1ccc(C(=O)Cc2nc3ccccc3[nH]2)cc1	none
COc1ccc(NC(=O)CC2C(=O)N(C)C(=S)N2Cc2ccncc2)cc1 (configuration not stated)	PLCg1 inh 10 | PLCg1 ctr inactive | PLCbeta3 conf inactive
COc1ccc(CN(C)Cc2ccccc2)c(OC)c1OC	PLCg1 inh 11 | PLCg1 ctr inactive | PLCbeta3 conf inactive
Cc1cc(C(=O)NNC(=O)c2cccc(Cl)c2)no1	none
CCn1c(SCC(N)=O)nnc1-c1ccc2c(c1)OCO2	none
N=c1sccn1CC(=O)NC(=O)NC1CCCC1	PLCg1 inh 17 | PLCg1 ctr inactive | PLCbeta3 conf inactive
O=C1CCCC(O)=C1N=Nc1c(Cl)cc(Cl)cc1Cl	PLCg1 inh 10 | PLCg1 ctr inactive | PLCbeta3 conf inactive
CCOC(=O)N1CCN(C(=O)CN(c2cc(C(F)(F)F)ccc2Cl)S(C)(=O)=O)CC1	none
COc1ccccc1C(=O)CSc1n[nH]c(N)n1	PLC-beta3 inh 10.8 | PLCg1 ctr inactive | PLCbeta3 conf inactive
CCCn1c(SCC(=O)N2CCCc3ccccc32)nnc1-c1ccccn1	PLCg1 inh 12 | PLCg1 ctr inactive | PLCbeta3 conf inactive
CCn1c(SCC(N)=O)nnc1-c1ccc(OC)c(OC)c1	PLCg1 inh 12.8 | PLCg1 ctr inactive | PLCbeta3 conf inactive
CCOC(=O)c1c(C)c(C(=O)Nc2ccc(F)cc2)c(C)n1C	PLCg1 inh 13 | PLCg1 ctr inactive | PLCbeta3 conf inactive
Cc1cccc(OCC(O)Cn2c(-n3nc(C)cc3C)nc3c2c(=O)[nH]c(=O)n3C)c1 (configuration not stated)	none
CC(C)(C)C(=O)Oc1cc(N)n(S(=O)(=O)c2ccc(F)cc2)n1	none
CC1C(=O)Nc2ccccc2N1C(=O)c1cccc(C(F)(F)F)c1 (configuration not stated)	PLCg1 inh 13 | PLCg1 ctr inactive | PLCbeta3 conf inactive
O=[N+]([O-])c1cc(Br)c2c(c1)CCN2	PLC-beta3 inh 13 (no result: DNA FID counter) | PLCg1 ctr inactive | PLCbeta3 conf inactive
Cn1cnnc1SCC(=O)Nc1ccccc1C(=O)NC1CC1	none
CCN(CC)C(=O)c1nc[nH]c1C(=O)N(CC)CC	PLCg1 inh 14 (no result: DNA FID counter) | PLCg1 ctr inactive | PLCbeta3 conf inactive
O=S(=O)(NC1CC2CCC1C2)c1ccc(Br)s1 (configuration not stated)	none
COc1ccc(NS(=O)(=O)c2cccs2)c(OC)c1	none
COc1ccc(NC(=O)c2cc(-c3cc(Cl)ccc3OC)n[nH]2)c(OC)c1	PLCg1 inh 12 (no result: DNA FID counter) | PLCg1 ctr inactive | PLCbeta3 conf inactive
Cc1ccc(S(=O)(=O)N2CCOCC2)cc1NC(=O)c1cc2c(s1)CCC2	PLCg1 inh 10.1 | PLCg1 ctr inactive | PLCbeta3 conf inactive
O=C1CS(=O)(=O)c2ccccc2N1	PLCg1 inh 24 | PLCg1 ctr 21 | PLCbeta3 conf inactive

Source: PubChem BioAssay (The Scripps Research Institute Molecular Screening Center)
